Data set [1] has as its system L. monocytogenes ATCC 19115. In words: Inhibition of biofilm formation, crystal violet. The format is cell-based, Listeria monocytogenes. To be noted: sodium lactate at 5 % (positive control); 37 °C, 24 h, crystal violet A570. In outline: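 Test compound stock mixed with L. monocytogenes at 10^6 CFU/mL to final 2, 4 and 8 μg/mL, grown in microplate wells. Phosphate buffer (pH 7.0) served as negative control. Planktonic cells removed, wells washed twice with phosphate buffer, then stained 30 min with 0.1 % crystal violet and rinsed. Bound dye eluted with 95 % ethanol. Run in triplicate.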

Another data set has as its system L. monocytogenes. To be noted: as reported; cited from earlier work.
In the next data set the test system is MCF10A human cells. As to conditions: 0.27 to 27 μmol/L; cited from earlier work.
Data set [2] deals with defibrinated erythrocytes. As to conditions: enterocin AS-48 at 5–20 μmol/L; cited from earlier work.
A further data set relates to CCDC18Co human cells. To be noted: 0.27 to 27 μmol/L; cited from earlier work.

Consider `CC(O)C(=O)[O-].[Na+]` (centres unmarked) [sodium lactate], for which the “inhibition rate of biofilm formation” value in data set [1] is given as 54.36%.

Usually MIC stands for the lowest concentration that inhibits growth of the organism. For enterocin AS-48, the MIC with L. monocytogenes was 0.1 µg/mL. Also, the Cytotoxicity result with MCF10A human cells and with CCDC18Co human cells was “no cytotoxicity” in each case. Besides, the percent hemolysis in data set [2] was 3%–22.6.

Source of the values: paper PMC11078769 (Heliyon, 2024).
